In ChEMBL document CHEMBL1135601, “Synthesis and biolocalization of water-soluble sapphyrins” (J Med Chem, 2002):

Experiments:
[1] = Biodistribution after day 1 in mouse tumor; assay type: ADME, organism-based
Procedure, shortened: (§1)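 Female outbred CD-1 nude mice (18-20 g) bearing subcutaneous human pancreatic adenocarcinoma UB 290896 (2 × 2 mm pieces, right flank; used at tumor diameter 4.5-5.5 mm). Aqueous solution (∼1 mmol L-1) given subcutaneously at 15 µmol kg-1 per day for 3 days. Mice killed 1, 3, 6 or 9 days after the last injection. Five mice per time point, plus 5 noninjected controls.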

[2] = Biodistribution after day 3 in mouse blood; assay type: ADME, organism-based; procedure, shortened: as §1
[3] = Biodistribution after day 3 in mouse brain; assay type: ADME, organism-based; procedure, shortened: as §1
[4] = Biodistribution after day 3 in mouse heart; assay type: ADME, organism-based; procedure, shortened: as §1
[5] = Biodistribution after day 3 in mouse kidney; assay type: ADME, organism-based; procedure, shortened: as §1
[6] = Biodistribution after day 3 in mouse liver; assay type: ADME, organism-based; procedure, shortened: as §1
[7] = Biodistribution after day 3 in mouse lung; assay type: ADME, organism-based; procedure, shortened: as §1
[8] = Biodistribution after day 3 in mouse muscle; assay type: ADME, organism-based, Muscle tissue; procedure, shortened: as §1
[9] = Biodistribution after day 3 in mouse spleen; assay type: ADME, organism-based; procedure, shortened: as §1
[10] = Biodistribution after day 3 in mouse tumor; assay type: ADME, organism-based; procedure, shortened: as §1
[11] = Biodistribution after day 6 in mouse blood; assay type: ADME, organism-based; procedure, shortened: as §1
[12] = Biodistribution after day 6 in mouse brain; assay type: ADME, organism-based; procedure, shortened: as §1
[13] = Biodistribution after day 6 in mouse heart; assay type: ADME, organism-based; procedure, shortened: as §1
[14] = Biodistribution after day 6 in mouse kidney; assay type: ADME, organism-based; procedure, shortened: as §1
[15] = Biodistribution after day 6 in mouse lung; assay type: ADME, organism-based; procedure, shortened: as §1
[16] = Biodistribution after day 6 in mouse muscle; assay type: ADME, organism-based, Muscle tissue; procedure, shortened: as §1
[17] = Biodistribution after day 6 in mouse spleen; assay type: ADME, organism-based; procedure, shortened: as §1
[18] = Biodistribution after day 6 in mouse tumor; assay type: ADME, organism-based; procedure, shortened: as §1
[19] = Biodistribution after day 1 in mouse blood; assay type: ADME, organism-based; procedure, shortened: as §1
[20] = Biodistribution after day 1 in mouse brain; assay type: ADME, organism-based; procedure, shortened: as §1
[21] = Biodistribution after day 1 in mouse heart; assay type: ADME, organism-based; procedure, shortened: as §1
[22] = Biodistribution after day 1 in mouse kidney; assay type: ADME, organism-based; procedure, shortened: as §1
[23] = Biodistribution after day 1 in mouse liver; assay type: ADME, organism-based; procedure, shortened: as §1
[24] = Biodistribution after day 1 in mouse lung; assay type: ADME, organism-based; procedure, shortened: as §1
[25] = Biodistribution after day 1 in mouse muscle; assay type: ADME, organism-based, Muscle tissue; procedure, shortened: as §1
[26] = Biodistribution after day 1 in mouse spleen; assay type: ADME, organism-based; procedure, shortened: as §1
[27] = Biodistribution after day 6 in mouse liver; assay type: ADME, organism-based; procedure, shortened: as §1

| SMILES | concentration at 1 day [1] | concentration at 3 day [2] | concentration at 3 day [3] | concentration at 3 day [4] | concentration at 3 day [5] | concentration at 3 day [6] | concentration at 3 day [7] | concentration at 3 day [8] | concentration at 3 day [9] | concentration at 3 day [10] | concentration at 6 day [11] | concentration at 6 day [12] | concentration at 6 day [13] | concentration at 6 day [14] | concentration at 6 day [15] | concentration at 6 day [16] | concentration at 6 day [17] | concentration at 6 day [18] | concentration at 1 day [19] | concentration at 1 day [20] | further results |
| --- | --- | --- | --- | --- | --- | --- | --- | --- | --- | --- | --- | --- | --- | --- | --- | --- | --- | --- | --- | --- | --- |
| CCc1c(CC)c2cc3nc(cc4[nH]c(c(C)c4CC)c4[nH]c(cc5nc(cc1[nH]2)C(CCC(=O)NCCOCCOCCO)=C5C)c(CC)c4C)C(C)=C3CCC(=O)NCCOCCOCCO | 22000 ng/g | 9300 ng/g | 4300 ng/g | 7800 ng/g | 59000 ng/g | 61000 ng/g | 11000 ng/g | 9300 ng/g | 11000 ng/g | 130000 ng/g | 3400 ng/g | 4300 ng/g | 4800 ng/g | 52000 ng/g | 19000 ng/g | 3400 ng/g | 14000 ng/g | 180000 ng/g | 7000 ng/g | 2700 ng/g | concentration at 1 day [21]: 8000 ng/g; concentration at 1 day [22]: 3100 ng/g; concentration at 1 day [23]: 14000 ng/g; concentration at 1 day [24]: 13000 ng/g; concentration at 1 day [25]: 10000 ng/g; concentration at 1 day [26]: 4600 ng/g; concentration at 6 day [27]: 16000 ng/g |
| CCc1c(CC)c2cc3nc(cc4[nH]c(c(C)c4CC)c4[nH]c(cc5nc(cc1[nH]2)C(CCC(=O)N(CCO)CCO)=C5C)c(CC)c4C)C(C)=C3CCC(=O)N(CCO)CCO [SAPPHYRIN] | 109000 ng/g | 900 ng/g | 270 ng/g | 960 ng/g | 330 ng/g | 1500 ng/g | 710 ng/g | 760 ng/g | 1390 ng/g | 220000 ng/g | 500 ng/g | 290 ng/g | 760 ng/g | 460 ng/g | 710 ng/g | 710 ng/g | 960 ng/g | 130000 ng/g | 500 ng/g | 240 ng/g | concentration at 1 day [21]: 950 ng/g; concentration at 1 day [22]: 440 ng/g; concentration at 1 day [23]: 1420 ng/g; concentration at 1 day [24]: 480 ng/g; concentration at 1 day [25]: 1020 ng/g; concentration at 1 day [26]: 1290 ng/g; concentration at 6 day [27]: 1200 ng/g |
| CCC1=C(CC)c2cc3[nH]c(cc4[nH]c(c(C)c4CC)c4[nH]c(cc5nc(cc1n2)C(CCC(=O)NCCOCCOCCN)=C5C)c(CC)c4C)c(C)c3CCC(=O)NCCOCCOCCN | 4200 ng/g | 3020 ng/g | 5000 ng/g | 15500 ng/g | 6800 ng/g | 25000 ng/g | 19000 ng/g | 29000 ng/g | 11000 ng/g | 114000 ng/g | 2450 ng/g | 2400 ng/g | 9200 ng/g | 3800 ng/g | 7000 ng/g | 45000 ng/g | 3300 ng/g | 51000 ng/g | 1690 ng/g | 500 ng/g | concentration at 1 day [21]: 2000 ng/g; concentration at 1 day [22]: 640 ng/g; concentration at 1 day [23]: 210 ng/g; concentration at 1 day [24]: 1700 ng/g; concentration at 1 day [25]: 1900 ng/g; concentration at 1 day [26]: 1300 ng/g; concentration at 6 day [27]: 4200 ng/g |
